Activity calls are given as the source filed them. The calls are words filed in the database; no cut-off is given here.

The source of these data is ChEMBL document CHEMBL1124575, “Water-soluble third generation antitumor platinum complexes, [2,2-bis (aminomethyl)-1,3-propanediol-N,N']-[1,1-cyclobutanedicarboxylato (2-)-O,O']platinum(II) and [1,1-cyclobutanedicarboxylato(2-)-O,O'] [tetrahydro-4H-pyran-4,4-dimethanamine-N,N']platinum(II)” (J Med Chem, 1989).

Series [1] concerns Mus musculus. As to the kind of experiment: Percent tumor weight inhibition (TWI) in athymic mice at an optimal dose of 50 mg/kg in […] cells. In kind it is functional, organism-based. Also noted: dose 50 mg/kg.
Series [2] deals with L1210. Briefly: Antitumor activity against murine tumor cells L1210 cisplatin resistant leukemia in BDF1 mice administered mg/Kg intraperitoneally on days 1,5, and 9 relative to tumor inoculation; Inactive. The following applies: Mus musculus. The class given is functional. Put shortly:
(§1)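 L1210, cisplatin-resistant L1210 and P388 leukemias implanted in BDF1 mice and maintained per National Cancer Institute protocols. Drug given ip on days 1, 5 and 9 after inoculation, with 30-day observation. The end point is % ILS versus controls, with >25% needed for activity. Reduction of ILS or body weight by >15% is rated toxic.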

For series [3], the system named is Colon 26. As to the kind of experiment: Antitumor activity against murine tumor cells Colon 26 in BALB / C mice administered 50 mg/Kg intraperitoneally on days 1,5, and 9 relative to tumor inoculation. The class given is functional, cell-based. The settings on record: Mus musculus. Put shortly:
(§2)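 Colon 26 carcinoma grown in Balb/C mice following National Cancer Institute protocols. Intraperitoneal dosing on days 1, 5 and 9 after tumor inoculation, with survival followed for 30 days. Activity is scored as % ILS over control mice, and ILS >25% is required. Toxicity is a >15% drop in ILS or body weight versus controls.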

Series [4] relates to B16. As to the kind of experiment: Antitumor activity against murine tumor cells B16 in C57BC mice administered 12.5 mg/Kg intraperitoneally on days 1-9 relative to tumor inoculation. In kind it is functional. The settings on record: Mus musculus. Put shortly:
(§3)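 B16 melanoma in C57BC/6 mice, propagated per National Cancer Institute protocols. Drug given ip daily on days 1-9 after tumor inoculation, with observation for 60 days. Read-out is % increase in life span (ILS) over controls. ILS >25% counts as active. Treatment cutting ILS or body weight by >15% versus controls is rated toxic.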

Series [5] concerns MX1. As to the kind of experiment: Percent tumor weight inhibition (TWI) in athymic mice at an optimal dose of 50 mg/kg in breast MX-1 cells. In kind it is functional, organism-based. The arrangement: dose 50 mg/kg. The settings on record: Mus musculus.
Series [6] has as its system P388. As to the kind of experiment: Antitumor activity against murine tumor cells, P388 in BDF1 mice administered 100 mg/kg intraperitoneally on days 1,5, and 9 relative to tumor inoculation. The class given is functional, organism-based. Also noted: dose 100 mg/kg. The following applies: Mus musculus, at 100 mg/kg. Put shortly: as §1
For series [7], the system named is L1210. As to the kind of experiment: Antitumor activity against murine tumor cells L1210 in BDF1 mice administered 100 mg/kg intraperitoneally on days 1,5, and 9 relative to tumor inoculation. The following applies: Mus musculus, at 100 mg/kg. Also noted: dose 100 mg/kg. The class given is functional, organism-based. In a few lines: as §1
The subject of series [8] is Mus musculus. As to the kind of experiment: Percent tumor weight inhibition (TWI) in athymic mice at an optimal dose of 3 mg/kg in […] cells. In kind it is functional, organism-based. Also noted: dose 3 mg/kg.
The subject of series [9] is P388. Briefly: Antitumor activity against murine tumor cells, P388 in BDF1 mice administered 3 mg/kg intraperitoneally on days 1,5, and 9 relative to tumor inoculation. The arrangement: dose 3 mg/kg. The settings on record: Mus musculus, at 3 mg/kg. In kind it is functional, organism-based. Put shortly: as §1
For series [10], the system named is MX1. Briefly: Percent tumor weight inhibition (TWI) in athymic mice at an optimal dose of 3 mg/kg in breast MX-1 cells. The class given is functional, organism-based. The settings on record: Mus musculus. The arrangement: dose 3 mg/kg.
Series [11] concerns B16. As to the kind of experiment: Antitumor activity against murine tumor cells B16 in C57BC mice administered 0.4 mg/kg intraperitoneally on days 1-9 relative to tumor inoculation. In kind it is functional, organism-based. The following applies: Mus musculus, at 0.4 mg/kg. Also noted: dose 0.4 mg/kg. In a few lines:
as §3

The subject of series [12] is L1210. As to the kind of experiment: Antitumor activity against murine tumor cells L1210 cisplatin resistant leukemia in BDF1 mice administered mg/Kg intraperitoneally on days 1,5, and 9 relative to tumor inoculation; In active. The class given is functional. The settings on record: Mus musculus. Put shortly: as §1
Series [13] deals with Colon 26. As to the kind of experiment: Antitumor activity against murine tumor cells Colon 26 in BALB / C mice administered 1 mg/Kg intraperitoneally on days 1,5, and 9 relative to tumor inoculation. In kind it is functional. The following applies: Mus musculus. Put shortly: as §2
In series [14] the test system is L1210. Briefly: Antitumor activity against murine tumor cells L1210 in BDF1 mice administered 6.2 mg/kg intraperitoneally on days 1,5, and 9 relative to tumor inoculation. In kind it is functional, organism-based. The arrangement: dose 6.2 mg/kg. The following applies: Mus musculus, at 6.2 mg/kg. Put shortly: as §1
Series [15] is described as follows: Solubility in water. The class given is physicochemical. The settings on record: buffer.
Series [16] deals with B16. Briefly: Antitumor activity against murine tumor cells B16 in C57BC mice administered 0.2 mg/Kg intraperitoneally on days 1-9 relative to tumor inoculation. In kind it is functional. The settings on record: Mus musculus. Put shortly: as §3
For series [17], the system named is B16. Briefly: Antitumor activity against murine tumor cells B16 in C57BC mice administered 6 mg/kg intraperitoneally on days 1-9 relative to tumor inoculation. The class given is functional, organism-based. Also noted: dose 6 mg/kg. The settings on record: Mus musculus, at 6 mg/kg. In a few lines: as §3
The test system of series [18] is L1210. Briefly: Antitumor activity against murine tumor cells L1210 in BDF1 mice administered 3.1 mg/kg intraperitoneally on days 1,5, and 9 relative to tumor inoculation. In kind it is functional, organism-based. Also noted: dose 3.1 mg/kg. The following applies: Mus musculus, at 3.1 mg/kg. In a few lines:
as §1

In series [19] the test system is P388. As to the kind of experiment: Antitumor activity against murine tumor cells, P388 in BDF1 mice administered 6.2 mg/Kg intraperitoneally on days 1,5, and 9 relative to tumor inoculation. The class given is functional. The settings on record: Mus musculus. Put shortly: as §1
Another series has as its system M5076. Briefly: Antitumor activity against murine tumor cells M5076 in BDF1 mice administered 3 mg/Kg intraperitoneally on days 1,5, and 9 relative to tumor inoculation. The class given is functional. The following applies: Mus musculus.
In series [20] the test system is Colon 26. As to the kind of experiment: Antitumor activity against murine tumor cells Colon 26 in BALB / C mice administered 0.8 mg/Kg intraperitoneally on days 1,5, and 9 relative to tumor inoculation. The settings on record: Mus musculus. The class given is functional. In a few lines:
as §2

The subject of series [21] is Colon 26. As to the kind of experiment: Antitumor activity against murine tumor cells Colon 26 in BALB / C mice administered 3.1 mg/Kg intraperitoneally on days 1,5, and 9 relative to tumor inoculation. The class given is functional. The following applies: Mus musculus. In a few lines: as §2
Series [22] relates to B16. As to the kind of experiment: Antitumor activity against murine tumor cells B16 in C57BC mice administered 0.4 mg/Kg intraperitoneally on days 1-9 relative to tumor inoculation. In kind it is functional. The settings on record: Mus musculus. Put shortly: as §3
For series [23], the system named is P388. As to the kind of experiment: Antitumor activity against murine tumor cells, P388 in BDF1 mice administered 3.2 mg/Kg intraperitoneally on days 1,5, and 9 relative to tumor inoculation. In kind it is functional. The following applies: Mus musculus. Put shortly:
as §1

The test system of series [24] is B16. Briefly: Antitumor activity against murine tumor cells B16 in C57BC mice administered 1.5 mg/Kg intraperitoneally on days 1-9 relative to tumor inoculation. In kind it is functional. The following applies: Mus musculus. Put shortly:
as §3

The subject of series [25] is L1210. Briefly: Antitumor activity against murine tumor cells L1210 in BDF1 mice administered 1.5 mg/kg intraperitoneally on days 1,5, and 9 relative to tumor inoculation. The settings on record: Mus musculus, at 1.5 mg/kg. Also noted: dose 1.5 mg/kg. The class given is functional, organism-based. Put shortly:
as §1

Regarding CARBOPLATIN, the TWI in the series on Mus musculus [1] turned out to be 200%; in the series with MX1 [5] it was 90%. For the same substance, the Increase result in the series with L1210 [2] was “inactive”. Moreover, the Increase with Colon 26 [3] was 85%; in the series with B16 [4] it was 43%; with P388 [6], 144%; in the series with L1210 [7] it was 35%.
As for CISPLATIN, the results for the TWI in the series on Mus musculus [8] and in the series with MX1 [10] were 200% and 86%, respectively. Also, the Increase was found to be 140% in the series on P388 [9], 36% in the series on B16 [11], 47% in the series with Colon 26 [13] and 96% in the series with L1210 [14]. Besides, the Increase entry with L1210 [12] is “inactive”.
In [15], “cis-Diamminedichloroplatinum (II) complex [listing 1 of 3 here]” showed an S of 0.3 mg/mL.
“cis-Diamminedichloroplatinum (II) complex [listing 2 of 3 here]”: the S in [15] turned out to be 1 mg/mL.
Take “cis-Diamminedichloroplatinum (II) complex [listing 3 of 3 here]”: the Increase in the series on B16 [16] was determined as 43%; in the series on B16 [17], 53%; in the series on L1210 [18], 39%; in the series on P388 [19], 136%; in the series with M5076, 128%; with Colon 26 [20], 39%. Further, the Increase with Colon 26 [21] came out at 59%; in the series with B16 [22], 43%; in the series with P388 [23], 173%; with B16 [24], 36%; in the series on L1210 [25], 38%; with L1210 [14] it was 50%.
